In publication PMC11112339 (iScience, 2024):
Entries after “also recorded” stand apart in the source; their conditions may differ.

Experiments:
non-tumor (NT) organoids = assay: Organoid viability, CellTiter-Glo 3D; type: cell-based, human; settings: 72 h
How it was run: (§1)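 Organoids came from dissociated patient tumour (iCCA) or non-tumour biopsies, embedded in reduced-growth-factor BME droplets with expansion medium. After 3 days, test compound was added at graded concentrations in expansion medium with 0.02% Tween20 for 72 h. Viability was read by CellTiter-Glo 3D luminescence as % of DMSO-treated organoids, with ≥3 independent experiments. EC50 (tumour organoids) came from nonlinear regression.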

Tumor (iCCA) organoids = assay: Organoid viability, CellTiter-Glo 3D; type: cell-based, human; settings: 72 h; for EC50: Homo sapiens, read-out: EC50, iCCA-derived organoids growth
How it was run: as §1

mVDAC1 N238K [1] = target: T1, mVDAC1 N238K (Mus musculus, UniProt Q60932, N251K); assay: Fluorescence polarization NADH competition assay; type: binding
T1 sequence (Q60932 14-296 N251K): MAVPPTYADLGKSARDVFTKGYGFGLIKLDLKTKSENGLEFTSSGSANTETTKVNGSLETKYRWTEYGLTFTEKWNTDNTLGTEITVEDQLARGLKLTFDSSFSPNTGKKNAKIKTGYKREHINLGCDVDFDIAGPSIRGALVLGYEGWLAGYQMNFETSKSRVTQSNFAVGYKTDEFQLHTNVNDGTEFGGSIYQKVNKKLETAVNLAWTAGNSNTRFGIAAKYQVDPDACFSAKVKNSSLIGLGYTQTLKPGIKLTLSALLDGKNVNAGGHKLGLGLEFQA
How it was run: (§2)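 This is an FP competition assay. Refolded, SEC-purified recombinant mVDAC1 (7 μM) was preloaded with 5 μM NADH and titrated with increasing test compound. Buffer was 20 mM Tris, 50 mM NaCl, 0.1% LDAO, pH 8.0. FP was computed from parallel and perpendicular intensities. Apparent KD came from a Hill fit of FP against compound concentration, run in triplicate.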

NIH-3T3 = assay: Cell viability MTT assay; type: cell-based; settings: Mus musculus, NIH3T3, 48 h, read-out: Half the effective dose (EC50), cell viability
How it was run: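 NIH-3T3 kept in high-glucose DMEM with 10% calf serum and penicillin/streptomycin at 37°C, 5% CO₂, used at 70–80% confluency. Seeded 10.000 cells/well, treated 24 h later with a concentration range of test compound for 48 h. MTT added (final 5 mg/ml), 3 h at 37°C, formazan dissolved in DMSO, absorbance 590 nm. n = 3, mean ± SEM; EC50 by nonlinear regression.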

mVDAC1 wild-type [2] = target: T2, mVDAC1 wild-type (Mus musculus, UniProt Q60932); assay: Fluorescence polarization NADH competition assay; type: binding
T2 sequence (Q60932 14-296): as the sequence (Q60932 14-296 N251K) above, with K238N counted along it
How it was run: as §2

mVDAC1 K236A [3] = target: T3, mVDAC1 K236A (Mus musculus, UniProt Q60932, K249A); assay: Fluorescence polarization NADH competition assay; type: binding; settings: apparent KD, NADH 5 μM, protein 7 μM, mean ± SEM n=3
T3 sequence (Q60932 14-296 K249A): as the sequence (Q60932 14-296 N251K) above, with K236A, K238N counted along it
How it was run: as §2

mVDAC1 N207R = mVDAC1 N207R (Mus musculus, UniProt Q60932, N220R); assay: Thermal denaturation; type: binding; settings: small molecule 1 mM in DMF; mean ± SEM n=3
Chain of mVDAC1 N207R (Q60932 14-296 N220R): as the sequence (Q60932 14-296 N251K) above, with N207R, K238N counted along it
How it was run: (§3)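 Wild-type or mutant refolded mVDAC1 (0.9 mg/ml final in 20 mM Tris-HCl, 50 mM NaCl, 0.1% LDAO, pH 8.0) was pretreated 1 h at 4°C with 1 mM test compound or 0.5% DMF. It was heated in capillaries from 35 to 95°C at 30°C/min while tryptophan fluorescence was read at 330/350 nm. Ti was the first-derivative maximum of F350/F330, checked by Hill fit. ΔTi was treated versus untreated, with ≥3 repeats.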

mVDAC1 wild-type [4] = target: T2, mVDAC1 wild-type; assay: Thermal denaturation; type: binding; settings: mean ± SEM n=3; for Temperature denaturation inflection point (Ti) shift: mVDAC1 0.9 mg/mL in LDAO, VA molecule 1 mM vs DMF 0.5%; for Inflection temperature T(i), WT: small molecule 1 mM in DMF
How it was run: as §3

mVDAC1 K236A [5] = target: T3, mVDAC1 K236A; assay: Thermal denaturation; type: binding; settings: small molecule 1 mM in DMF; mean ± SEM n=3
How it was run: as §3

mVDAC1 N238F = mVDAC1 N238F (Mus musculus, UniProt Q60932, N251F); assay: Thermal denaturation; type: binding; settings: small molecule 1 mM in DMF; mean ± SEM n=3
Chain of mVDAC1 N238F (Q60932 14-296 N251F): as the sequence (Q60932 14-296 N251K) above, with K238F counted along it
How it was run: as §3

mVDAC1 N238K [6] = target: T1, mVDAC1 N238K; assay: Thermal denaturation; type: binding; settings: small molecule 1 mM in DMF; mean ± SEM n=3
How it was run: as §3

mVDAC1 R218Y = mVDAC1 R218Y (Mus musculus, UniProt Q60932, R231Y); assay: Thermal denaturation; type: binding; settings: small molecule 1 mM in DMF; mean ± SEM n=3
Chain of mVDAC1 R218Y (Q60932 14-296 R231Y): as the sequence (Q60932 14-296 N251K) above, with R218Y, K238N counted along it
How it was run: as §3

mVDAC1 N238R = mVDAC1 N238R (Mus musculus, UniProt Q60932, N251R); assay: Thermal denaturation; type: binding; settings: small molecule 1 mM in DMF; mean ± SEM n=3
Chain of mVDAC1 N238R (Q60932 14-296 N251R): as the sequence (Q60932 14-296 N251K) above, with K238R counted along it
How it was run: as §3

mVDAC1 F18A = mVDAC1 F18A (Mus musculus, UniProt Q60932, F31A); assay: Thermal denaturation; type: binding; settings: small molecule 1 mM in DMF; mean ± SEM n=3
Chain of mVDAC1 F18A (Q60932 14-296 F31A): as the sequence (Q60932 14-296 N251K) above, with F18A, K238N counted along it
How it was run: as §3

mVDAC1 wild-type [7] = target: T2, mVDAC1 wild-type; assay: Fluorescence polarization, NADH binding to purified VDAC1; settings: read-out: KD of NADH, VDAC1 wild-type; 5 μM NADH titrated with protein; Hill fit
How it was run: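 NADH at 5 μM was titrated with increasing recombinant refolded mVDAC1 in 20 mM Tris, 50 mM NaCl, 0.1% LDAO, pH 8.0. NADH intrinsic fluorescence was read at ex 355 / em 460 nm. FP was computed from parallel and perpendicular intensities. KD came from a nonlinear Hill fit of FP against protein concentration, in triplicate.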

[8] = system: iCCA patient-derived 2D cells; assay: MTT viability of patient-derived 2D cells; type: cell-based, human; settings: 72 h exposure, 2μM
How it was run: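 Primary 2D cells came from iCCA patient biopsies, with paired non-tumour cells as control. Cells were grown in DMEM/F-12 with 10% FBS and 1% pen/strep. They were seeded at 5.000 cells/well, treated 3 days later with test compound at 2 μM for 72 h, and scored by MTT absorbance. n = 3.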

mVDAC1 = mVDAC1 (Mus musculus, UniProt Q60932); assay: 19F NMR protein-ligand interaction experiment; type: binding; settings: compound 100 μM in LDAO buffer, with 5 μM mVDAC1
Chain of mVDAC1 (Q60932 14-296): as the sequence (Q60932 14-296 N251K) above, with K238N counted along it
How it was run: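 Recombinant mouse VDAC1 was expressed in E. coli M15, refolded from inclusion bodies into LDAO and purified by SEC. Test compound was used at 100 μM final in 20 mM Tris-HCl, 50 mM NaCl, 0.1% LDAO, pH 8.0, with or without 5 μM VDAC1. 19F spectra were taken at 298 K: 0.56 s acquisition, 1 s inter-scan delay, 256 scans, 2 Hz exponential broadening.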

Kd (mVDAC1 N238K [1]) [µM] | Kd (mVDAC1 wild-type [2]) [µM] | Kd (mVDAC1 K236A [3]) [µM] | Inflection temperature T(i), N207R (mVDAC1 N207R) [°C] | Temperature denaturation inflection point (Ti) shift (mVDAC1 wild-type [4]) | Inflection temperature T(i), WT (mVDAC1 wild-type [4]) [°C] | Inflection temperature T(i), K236A (mVDAC1 K236A [5]) [°C] | Inflection temperature T(i), N238F (mVDAC1 N238F) [°C] | Inflection temperature T(i), N238K (mVDAC1 N238K [6]) [°C] | Inflection temperature T(i), R218Y (mVDAC1 R218Y) [°C] | Inflection temperature T(i), N238R (mVDAC1 N238R) [°C] | Inflection temperature T(i), F18A (mVDAC1 F18A) [°C] | Kd (mVDAC1 wild-type [7]) [µM] | EC50 (Tumor (iCCA) organoids) [µM] | Structure (SMILES) | effect on viability of non-tumor organoids (non-tumor (NT) organoids) | effect on viability of iCCA organoids (Tumor (iCCA) organoids) | EC50 (NIH-3T3) [µM] | reduction in iCCA cell viability [8] | 19F resonance change upon VDAC1 binding (mVDAC1)
14.9 ± 0.5 | 18.7 ± 0.6 | 28.8 ± 0.2 | 63.0 ± 0.1 | +4.6 ± 0.1 °C | 60.2 ± 0.1 | 57.0 ± 0.1 | 63.2 ± 0.1 | 63.8 ± 0.1 | 61.6 ± 0.1 | 61.8 ± 0.1 | 58.1 ± 0.1 | – | – | Cc1ccc(C(=O)OCC(=O)N=c2sccn2Cc2ccccc2Cl)s1 [VA-C6, [2-[[3-[(2-chlorophenyl)methyl]-1,3-thiazol-2-ylidene]amino]-2-oxoethyl] 5-methylthiophene-2-carboxylate] | – | – | 127 ± 4 | – | –
15.2 ± 0.1 | 18.7 ± 0.3 | 26.4 ± 0.4 | 63.2 ± 0.1 | +4.6 ± 0.1 °C | 60.2 ± 0.1 | 57.3 ± 0.1 | 64.0 ± 0.1 | 64.0 ± 0.1 | 62.3 ± 0.1 | 62.5 ± 0.1 | 58.0 ± 0.1 | – | 15 ± 2 | O=C(CC(O)(c1nc2ccccc2s1)C(F)(F)F)c1cccc(Br)c1 (stereo not drawn) [VA-C1, 3-(1,3-benzothiazol-2-yl)-1-(3-bromophenyl)-4,4,4-trifluoro-3-hydroxybutan-1-one] | – | reduce cell viability of iCCA organoids in a dose-dependent manner | 146 ± 3 | about 50% | direct binding; also recorded: reduction and broadening of its peak

The next lines start with the molecule.

Structure (SMILES) | Kd (mVDAC1 N238K [1]) [µM] | Kd (mVDAC1 wild-type [2]) [µM] | Kd (mVDAC1 K236A [3]) [µM] | Inflection temperature T(i), N207R (mVDAC1 N207R) [°C] | Temperature denaturation inflection point (Ti) shift (mVDAC1 wild-type [4]) | Inflection temperature T(i), WT (mVDAC1 wild-type [4]) [°C] | Inflection temperature T(i), K236A (mVDAC1 K236A [5]) [°C] | Inflection temperature T(i), N238F (mVDAC1 N238F) [°C] | Inflection temperature T(i), N238K (mVDAC1 N238K [6]) [°C] | Inflection temperature T(i), R218Y (mVDAC1 R218Y) [°C] | Inflection temperature T(i), N238R (mVDAC1 N238R) [°C] | Inflection temperature T(i), F18A (mVDAC1 F18A) [°C] | Kd (mVDAC1 wild-type [7]) [µM] | EC50 (Tumor (iCCA) organoids) [µM] | effect on viability of non-tumor organoids (non-tumor (NT) organoids) | effect on viability of iCCA organoids (Tumor (iCCA) organoids) | EC50 (NIH-3T3) [µM] | reduction in iCCA cell viability [8] | 19F resonance change upon VDAC1 binding (mVDAC1)
Nc1ccn([C@@H]2O[C@H](CO)[C@@H](O)C2(F)F)c(=O)n1 [GMB, gemcitabine, reference compound] | – | – | – | – | – | – | – | – | – | – | – | – | – | – | significant efficacy | significant efficacy | – | – | –
NC(=O)C1=CN([C@@H]2O[C@H](COP(=O)(O)OP(=O)(O)OC[C@H]3O[C@@H](n4cnc5c(N)ncnc54)[C@H](O)[C@@H]3O)[C@@H](O)[C@H]2O)C=CC1 [NADH] | – | – | – | – | – | – | – | – | – | – | – | – | 6.8 ± 0.06 | – | – | – | – | – | –
CC(=O)N(c1nc(COC(=O)c2ccsc2)cs1)c1ccccc1F [VA-D10, [2-(N-acetyl-2-fluoroanilino)-1,3-thiazol-4-yl]methyl thiophene-3-carboxylate] | 10.7 ± 0.1 | 18.5 ± 0.2 | 28 ± 0.7 | 62.9 ± 0.1 | +4.9 ± 0.1 °C | 60.5 ± 0.1 | 57.9 ± 0.1 | 63.3 ± 0.1 | 64.4 ± 0.1 | 62.2 ± 0.2 | 63.1 ± 0.1 | 57.3 ± 0.1 | – | 25 ± 6 | – | reduce cell viability of iCCA organoids in a dose-dependent manner | 160 ± 4 | about 50% | direct binding; also recorded: significantly move their chemical shifts
O=C1C(=Cc2ccc(Cl)cc2)CSc2ccccc21 [VA-D11, 3-[(4-chlorophenyl)methylidene]thiochromen-4-one] | 13.1 ± 0.4 | 15.9 ± 0.7 | 24.2 ± 0.6 | 62.9 ± 0.1 | +4.7 ± 0.1 °C | 60.2 ± 0.1 | 57.9 ± 0.1 | 63.1 ± 0.1 | 64.5 ± 0.1 | 62.3 ± 0.1 | 63.1 ± 0.1 | 57.2 ± 0.1 | – | – | – | – | 118 ± 3 | – | –
